Test results taken from ChEMBL document CHEMBL4689842, “EUbOPEN Chemogenomics Library wave 1” (2021).
Values joined by “and” are separate entries in the source; they are usually repeats but may differ in a detail not shown here. Equal entries are not always repeated.

Test system: Fibroblast
Experiment: Multiplex assay against human fibroblast
Type: toxicity, cell-based
In short: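 At seeding, live cells were stained with Hoechst33342, BioTracker Green Microtubule Cytoskeleton Dye, MitoTracker Red and Annexin V Alexa Fluor 680. After compound addition they were imaged on a CQ1 microscope at 37°C and 5% CO2, and CellPathfinder machine-learning gating sorted them into Hoechst high-intensity objects or normal cells, with normal cells further split into healthy, pyknosed or fragmented nuclei and pyknosed cells into mitotic or apoptotic. Tubulin, mitochondrial-mass and membrane-permeability phenotypes are given as per cents of cells with healthy nuclei.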

[1] = 12 h, 1 µM, compound concentration 1 uM, replicate 1
[2] = 12 h, 1 µM, compound concentration 1 uM, replicate 2
[3] = 12 h, 10 µM, compound concentration 10 uM, replicate 1
[4] = 12 h, 10 µM, compound concentration 10 uM, replicate 2
[5] = 24 h, 1 µM, compound concentration 1 uM, replicate 1
[6] = 24 h, 1 µM, compound concentration 1 uM, replicate 2
[7] = 24 h, 10 µM, compound concentration 10 uM, replicate 1
[8] = 24 h, 10 µM, compound concentration 10 uM, replicate 2

Structure (SMILES): C=CC(=O)Nc1ccc2[nH]c(=O)n(C3CCN(Cc4ccc(-c5nc6cc[nH]c(=O)c6cc5-c5ccccc5)cc4)CC3)c2c1 [Borussertib]
- Population Apoptotic (%) [1]: 64%
- Population Fragmented Nuclei (%) [1]: 31%
- Population Healthy Nuclei (%) [1]: 51%
- Population Hoechst High Intensity Objects (%) [1]: 13%
- Population Membrane Permeable-Phenotype (%) [1]: 10%
- Population Mitochondria Different-Phenotype (%) [1]: 5%
- Population Mitotic Cells (%) [1]: 36%
- Population Normal (%) [1]: 86%
- Population Pyknosed Nuclei (%) [1]: 17%
- Population Tubulin-Different-Phenotype (%) [1]: 4%
- Total Cell Count [1]: 169
- Population Apoptotic (%) [2]: 33%
- Population Fragmented Nuclei (%) [2]: 63%
- Population Healthy Nuclei (%) [2]: 31%
- Population Hoechst High Intensity Objects (%) [2]: 30%
- Population Membrane Permeable-Phenotype (%) [2]: 11%
- Population Mitochondria Different-Phenotype (%) [2]: 0%
- Population Mitotic Cells (%) [2]: 66%
- Population Normal (%) [2]: 69%
- Population Pyknosed Nuclei (%) [2]: 5%
- Population Tubulin-Different-Phenotype (%) [2]: 16%
- Total Cell Count [2]: 83
- Population Apoptotic (%) [3]: 60%
- Population Fragmented Nuclei (%) [3]: 27%
- Population Healthy Nuclei (%) [3]: 56%
- Population Hoechst High Intensity Objects (%) [3]: 15%
- Population Membrane Permeable-Phenotype (%) [3]: 6%
- Population Mitochondria Different-Phenotype (%) [3]: 4%
- Population Mitotic Cells (%) [3]: 39%
- Population Normal (%) [3]: 84%
- Population Pyknosed Nuclei (%) [3]: 16%
- Population Tubulin-Different-Phenotype (%) [3]: 27%
- Total Cell Count [3]: 304
- Population Apoptotic (%) [4]: 44%
- Population Fragmented Nuclei (%) [4]: 64%
- Population Healthy Nuclei (%) [4]: 22%
- Population Hoechst High Intensity Objects (%) [4]: 29%
- Population Membrane Permeable-Phenotype (%) [4]: 25%
- Population Mitochondria Different-Phenotype (%) [4]: 18%
- Population Mitotic Cells (%) [4]: 55%
- Population Normal (%) [4]: 71%
- Population Pyknosed Nuclei (%) [4]: 12%
- Population Tubulin-Different-Phenotype (%) [4]: 68%
- Total Cell Count [4]: 100
- Population Apoptotic (%) [5]: 66%
- Population Fragmented Nuclei (%) [5]: 29%
- Population Healthy Nuclei (%) [5]: 56%
- Population Hoechst High Intensity Objects (%) [5]: 13%
- Population Membrane Permeable-Phenotype (%) [5]: 4%
- Population Mitochondria Different-Phenotype (%) [5]: 2%
- Population Mitotic Cells (%) [5]: 33%
- Population Normal (%) [5]: 86%
- Population Pyknosed Nuclei (%) [5]: 14%
- Population Tubulin-Different-Phenotype (%) [5]: 6%
- Total Cell Count [5]: 170
- Population Apoptotic (%) [6]: 100%
- Population Fragmented Nuclei (%) [6]: 56%
- Population Healthy Nuclei (%) [6]: 41%
- Population Hoechst High Intensity Objects (%) [6]: 32%
- Population Membrane Permeable-Phenotype (%) [6]: 5%
- Population Mitochondria Different-Phenotype (%) [6]: 10%
- Population Mitotic Cells (%) [6]: 0%
- Population Normal (%) [6]: 67%
- Population Pyknosed Nuclei (%) [6]: 2%
- Population Tubulin-Different-Phenotype (%) [6]: 10%
- Total Cell Count [6]: 68
- Population Apoptotic (%) [7]: 55%
- Population Fragmented Nuclei (%) [7]: 30%
- Population Healthy Nuclei (%) [7]: 56%
- Population Hoechst High Intensity Objects (%) [7]: 23%
- Population Membrane Permeable-Phenotype (%) [7]: 2%
- Population Mitochondria Different-Phenotype (%) [7]: 2%
- Population Mitotic Cells (%) [7]: 44%
- Population Normal (%) [7]: 76%
- Population Pyknosed Nuclei (%) [7]: 13%
- Population Tubulin-Different-Phenotype (%) [7]: 22%
- Total Cell Count [7]: 347
- Population Apoptotic (%) [8]: 33%
- Population Fragmented Nuclei (%) [8]: 55%
- Population Healthy Nuclei (%) [8]: 39%
- Population Hoechst High Intensity Objects (%) [8]: 40%
- Population Membrane Permeable-Phenotype (%) [8]: 4%
- Population Mitochondria Different-Phenotype (%) [8]: 8%
- Population Mitotic Cells (%) [8]: 66%
- Population Normal (%) [8]: 59%
- Population Pyknosed Nuclei (%) [8]: 5%
- Population Tubulin-Different-Phenotype (%) [8]: 43%
- Total Cell Count [8]: 97

Structure (SMILES): CNCc1ccccc1-c1csc([C@@H](C)Nc2nc(C)nc3cc(OC)c(OC)cc23)c1 [BAY-293]
- Population Apoptotic (%) [3]: 45% and 52%
- Population Fragmented Nuclei (%) [3]: 29% and 38%
- Population Healthy Nuclei (%) [3]: 45% and 27%
- Population Membrane Permeable-Phenotype (%) [3]: 11% and 24%
- Population Mitotic Cells (%) [3]: 54% and 47%
- Population Normal (%) [3]: 58% and 87%
- Population Pyknosed Nuclei (%) [3]: 24% and 33%
- Population Apoptotic (%) [4]: 83% and 66%
- Population Fragmented Nuclei (%) [4]: 50% and 52%
- Population Healthy Nuclei (%) [4]: 17% and 31%
- Population Hoechst High Intensity Objects (%) [4]: 34% and 42%
- Population Membrane Permeable-Phenotype (%) [4]: 20% and 8%
- Population Mitotic Cells (%) [4]: 16% and 33%
- Population Normal (%) [4]: 65% and 57%
- Population Pyknosed Nuclei (%) [4]: 32% and 16%
- Population Tubulin-Different-Phenotype (%) [4]: 50% and 30%
- Population Apoptotic (%) [7]: 89% and 38%
- Population Fragmented Nuclei (%) [7]: 36% and 23%
- Population Hoechst High Intensity Objects (%) [7]: 16% and 40%
- Population Membrane Permeable-Phenotype (%) [7]: 11% and 4%
- Population Normal (%) [7]: 83% and 59%
- Population Pyknosed Nuclei (%) [7]: 56% and 28%
- Population Tubulin-Different-Phenotype (%) [7]: 22% and 14%
- Population Apoptotic (%) [8]: 66% and 90%
- Population Fragmented Nuclei (%) [8]: 52% and 60%
- Population Hoechst High Intensity Objects (%) [8]: 44%
- Population Normal (%) [8]: 55%
- Population Pyknosed Nuclei (%) [8]: 10% and 27%
- Population Tubulin-Different-Phenotype (%) [8]: 38% and 20%
